According to PubChem BioAssay:
Calls of active or inactive are those of the source.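 How the source made its calls, unless noted: active means inhibition above 20% together with a positive visual image hit; inconclusive means visual image hit but inhibition not above 20%; inactive means no visual image hit.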

Tests used:
[1] = inhibitors of TNFa-induced NFkB p65 translocation, primary screen, imaging, HUVEC, MLSMR starter and 10KST1 sets (AID 438); settings: HUVEC TNFa-induced p65 nuclear translocation; cell count: measured here: nuclei count (cytotoxicity indicator), at 2.08 µM; inhibition: at 2 µM, stronger effect = higher value, 0% TNFa-plus-vehicle, 100% no-TNFa wells;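 further: compound added about 3h40 before a 20 min TNFalpha stimulation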;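 on inhibition: signal is the nuclear over cytoplasmic p65 intensity ratio per well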
[2] = inhibitors of mutant huntingtin aggregation, primary screen, imaging, exon1htt(103Q)mCFP cells, high-content imaging (AID 483;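 active means visual image review flags a hit and inhibition of aggregation exceeds 20%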;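 further: compound exposure lasted 3 days before fixation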;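 on nuclei count: percent of the per-plate median nuclei count of sample wells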); settings: exon1htt(103Q)mCFP cell line, aggregate imaging, at 2 µM; inhibition of aggregation: stronger effect = higher value; nuclei count: measured here: cell count, toxicity
[3] = inhibitors of E-selectin induction by TNFa, primary screen, imaging, HUVEC, immunofluorescence, MLSMR starter and 10KST1 sets (AID 487;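 active means visually confirmed hit in the image check and inhibition above 20%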;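 on inhibition: signal is fraction of cell area covered by stained E-selectin grains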;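 on nuclei count: 100% = median nuclei count of all wells on the same plate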); settings: HUVEC TNFalpha-induced E-selectin immunofluorescence imaging, at 2 µM; inhibition: stronger effect = higher value; nuclei count: measured here: cell number, toxicity
[4] = target: Voltage-gated potassium channel subunit beta-2 (Rattus norvegicus) (UniProt P62483); experiment: KvBeta enzyme negative modulators, primary screen, biochemical, NADPH fluorescence (AID 622;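 active means fluorescence slope higher than the sample average by over 3 SD, cut at about -0.22 in these data, passing the limit was not always enough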;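 further: slope of raw intensity against log time taken from 70 to 1610 s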); settings: recombinant KvBeta, 4-cyanobenzaldehyde reduction, at 10 µM, stronger effect = higher value
Voltage-gated potassium channel subunit beta-2 (Rattus norvegicus), sequence (P62483 whole entry, looked up): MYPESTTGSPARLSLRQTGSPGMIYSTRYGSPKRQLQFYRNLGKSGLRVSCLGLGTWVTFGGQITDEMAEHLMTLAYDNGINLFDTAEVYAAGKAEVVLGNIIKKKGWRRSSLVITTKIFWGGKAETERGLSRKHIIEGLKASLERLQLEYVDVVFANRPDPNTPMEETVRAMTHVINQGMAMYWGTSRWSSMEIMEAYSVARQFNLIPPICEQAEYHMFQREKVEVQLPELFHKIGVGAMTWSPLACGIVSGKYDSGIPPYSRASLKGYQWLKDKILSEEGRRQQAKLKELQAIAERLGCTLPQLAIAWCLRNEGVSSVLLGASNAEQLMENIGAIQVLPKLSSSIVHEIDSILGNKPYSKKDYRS

[5] = target: Voltage-gated potassium channel subunit beta-2 (Rattus norvegicus) (UniProt P62483); experiment: KvBeta positive modulators, primary screen, biochemical, NADPH fluorescence (AID 623;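 active means NADPH fluorescence slope more negative than the mean of all samples by about 3 SD, 99.7% confidence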;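 further: fluorescence intensity change per second fitted from 20 to 320 s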); settings: Recombinant KvBeta, NADPH fluorescence decrease slope, 10 min; at 10 µM; stronger effect = lower value
[6] = target: Muscarinic acetylcholine receptor M4 (Homo sapiens) (UniProt P08173); experiment: compounds altering M4/GIRK thallium flux, either direction, primary screen, M4 allosteric agonist project, cell-based, HEK293 M4/GIRK, BTC-AM (AID 625;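 active means fluorescence slope after compound addition differing from the mean of all tested samples at 99.7% confidence, mostly higher but some lower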;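 further: thallium influx through GIRK channels coupled to M4 in HEK293 cells with BTC-AM dye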); settings: at 10 µM, actives lie on both sides
Muscarinic acetylcholine receptor M4 (Homo sapiens), sequence (P08173 whole entry, looked up): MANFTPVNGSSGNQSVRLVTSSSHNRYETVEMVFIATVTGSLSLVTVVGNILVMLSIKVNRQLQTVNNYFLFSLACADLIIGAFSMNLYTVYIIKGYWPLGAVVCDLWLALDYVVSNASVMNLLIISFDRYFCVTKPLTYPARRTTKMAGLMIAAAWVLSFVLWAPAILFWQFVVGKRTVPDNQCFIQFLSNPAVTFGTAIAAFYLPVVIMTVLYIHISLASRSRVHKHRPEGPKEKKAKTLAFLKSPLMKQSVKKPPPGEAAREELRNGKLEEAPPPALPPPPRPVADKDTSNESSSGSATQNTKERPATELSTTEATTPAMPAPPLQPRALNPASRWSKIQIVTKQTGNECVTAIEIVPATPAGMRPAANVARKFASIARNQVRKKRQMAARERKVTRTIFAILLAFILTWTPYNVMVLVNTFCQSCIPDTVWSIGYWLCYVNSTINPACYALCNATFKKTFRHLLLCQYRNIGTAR
Procedure, shortened: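 Material – HEK293 cells with M4 receptor and GIRK channels · Buffer or medium – pH 7.3 thallium assay buffer · Doses – one dose, 10 µM final · Timing – cells overnight at 37 °C, BTC-AM loading 1 h, reads 2 min total · Measured by – kinetic fluorescence with BTC-AM dye · Controls – carbachol and DMSO controls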

[7] = inhibitors of Sendai virus-induced IRF3 signaling, primary screen, TLR/RLR signaling modifier project, cell-based, Sendai virus stimulus, luciferase, 10K MLSCN set (AID 602276;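 active means inhibition at or above 50% at 10 µM; inactive means inhibition below 50%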;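 further: firefly luciferase from ISG56 promoter only with Renilla not read in this screen; 0% = Sendai virus plus DMSO and 100% = medium plus DMSO without virus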); settings: HEK293 RL24 IRF3 luciferase reporter, at 10 µM, stronger effect = higher value
[8] = inhibitors of poly I:C-induced TLR3 signaling, primary screen, cell-based, poly I:C stimulus, luciferase, 10K MLSCN set (AID 602277;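 active means inhibition of the reporter signal at or above 50%; inactive means inhibition below 50%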); settings: HEK293-TLR3 RL24 IRF3 luciferase reporter, at 10 µM, stronger effect = higher value

Row | Compound | cell count [1] | inhibition [1] | inhibition of aggregation [2] | nuclei count [2] [%] | inhibition [3] | nuclei count [3] [%] | fluorescence slope [4] | NADPH fluorescence slope [5] | fluorescence slope [6] | inhibition [7] | inhibition [8]
1 | COc1ccc(N2CCN(C(=O)CSc3nnc(Cn4nnc5ccccc54)n3C)CC2)cc1 | 525 | 5.7% (inactive) | -2.8% (inactive) | 103 | -48.7% (inactive) | 101 | -0.578 (inactive) | -2.5e-05 (inactive) | 0.0066 (inactive) | -9.14% (inactive) | -5.63% (inactive)
2 | CCn1c(COc2cccc3ccccc23)nnc1SCC(N)=O | 436 | 9.4% (inactive) | -3.1% (inactive) | 99.6 | -0.1% (inactive) | 124 | -0.524 (inactive) | -6.7e-05 (inactive) | 0.00477 (inactive) | 12.9% (inactive) | 19.7% (inactive)
3 | Cc1cc(C)cc(NS(=O)(=O)c2ccc3[nH]cc(C(=O)NCc4ccco4)c(=O)c3c2)c1 | 416 | 1.5% (inactive) | 3.8% (inactive) | 99.9 | -19.7% (inactive) | 97.7 | -0.57 (inactive) | -4.7e-05 (inactive) | 0.00555 (inactive) | 39.5% (inactive) | 49.1% (inactive)
4 | CCOC(=O)N1CCC(N(C(=O)Nc2ccc(Cl)c(Cl)c2)C(C)CC)CC1 (centres undefined) | 346 | -3.2% (inactive) | 4.4% (inactive) | 120 | -44% (inactive) | 118 | -0.489 (inactive) | -7.4e-06 (inactive) | 0.00507 (inactive) | 8.19% (inactive) | -18.2% (inactive)
5 | COC(=O)c1onc(C(=O)c2ccccc2)c1C(=O)OC | 405 | 2.7% (inactive) | -4.5% (inactive) | 103 | -67.9% (inactive) | 114 | -0.568 (inactive) | -4.3e-05 (inactive) | 0.00647 (inactive) | 16.3% (inactive) | 12.9% (inactive)
6 | CCOC(=O)N1CCC(O)(c2cc(C)c(C)cc2C)CC1 | 494 | -1.1% (inactive) | -15.6% (inactive) | 93 | -16% (inactive) | 112 | -0.316 (inactive) | -2.5e-05 (inactive) | 0.00607 (inactive) | 16.2% (inactive) | -0.7% (inactive)
7 | Cn1c(=O)cc(SCC(=O)NCC2CCCO2)c2ccc(Cl)cc21 (centres undefined) | 467 | -11.6% (inactive) | 3.4% (inactive) | 107 | 26.9% (inactive) | 93.8 | -0.549 (inactive) | -3.4e-05 (inactive) | 0.00522 (inactive) | 10.3% (inactive) | 9.81% (inactive)
8 | CCOC(=O)c1cccc(NC(=O)CSc2nnc(-c3ccoc3C)n2CCOC)c1 | 553 | -9.5% (inactive) | 1% (inactive) | 89.7 | -140% (inactive) | 133 | -0.577 (inactive) | 7.3e-06 (inactive) | 0.00584 (inactive) | 18.8% (inactive) | 27.2% (inactive)
9 | COc1ccccc1-c1noc(-c2cccnc2)n1 | 405 | 0% (inactive) | -5.9% (inactive) | 106 | -6.3% (inactive) | 125 | -0.568 (inactive) | -7.6e-05 (inactive) | 0.00345 (inactive) | -24.5% (inactive) | -87.9% (inactive)
10 | O=C(OCC(=O)c1c[nH]c2ccccc12)C1=COCCO1 | 579 | -6.9% (inactive) | -9.2% (inactive) | 100 | -1% (inactive) | 69.3 | -0.271 (inactive) | -5.8e-05 (inactive) | 0.00653 (inactive) | -19.9% (inactive) | -100% (inactive)
11 | CC(=O)SCC(=O)N=c1sc2cc(F)ccc2n1C | 491 | 1.1% (inactive) | -2.8% (inactive) | 91.7 | 3.4% (inactive) | 104 | -0.493 (inactive) | 4.8e-06 (inactive) | 0.00565 (inactive) | 3.65% (inactive) | 2.45% (inactive)
12 | COC(=O)Cn1c2c(c3cc(C)ccc31)CCCC2 | 640 | -9.9% (inactive) | 23.1% (inactive) | 91.1 | -28.6% (inactive) | 111 | -0.523 (inactive) | -0.000167 (inactive) | 0.00431 (inactive) | 18.4% (inactive) | 21.6% (inactive)
13 | CCC(=O)N1CCc2cc(Br)cc(S(=O)(=O)CCC(=O)NCC3CCCO3)c21 (centres undefined) | 628 | 2.7% (inactive) | 12.7% (inactive) | 76.3 | -113% (inactive) | 107 | -0.312 (inactive) | -3.4e-05 (inactive) | 0.00706 (inactive) | 11.2% (inactive) | 9.46% (inactive)
14 | Cc1cccc(OCC(=O)Nc2ccccc2N2CCN(C(=O)C(C)C)CC2)c1C | 232 | -21.4% (inactive) | 6% (inactive) | 73.8 | -26.3% (inactive) | 68.6 | -0.585 (inactive) | -2.3e-05 (inactive) | 0.00511 (inactive) | 15.5% (inactive) | 25.9% (inactive)
